Assay results published in ChEMBL document CHEMBL4725282, “Discovery of a Conformationally Constrained Oxazolidinone with Improved Safety and Efficacy Profiles for the Treatment of Multidrug-Resistant Tuberculosis” (J Med Chem, 2020).

Key:
[1] = Toxicity in male Sprague-Dawley rat assessed as change in hemoglobin count at 150 mg/kg/day, po administered for 4 weeks followed by 2 week recovery period (Rvb =144 +/- 5 g/L); format: organism-based; settings: in vivo, 672 h
[2] = Toxicity in male Sprague-Dawley rat assessed as change in mean corpuscular volume at 150 mg/kg/day, po administered for 4 weeks followed by 2 week recovery period (Rvb =57.5 +/- 2.0 fL); format: organism-based; settings: in vivo, 672 h
[3] = Oral bioavailability in Balb/c mouse at 25 mg/kg by LC-MS/MS analysis; format: ADME, organism-based; settings: in vivo
Summary of the method: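 Female BALB/c mice, 20-25 g, five per route. Dosed 25 mg/kg p.o. in 0.5% carboxymethyl cellulose or 2.5 mg/kg i.v. in 10% DMSO/saline. Blood sampled 5 min-72 h (p.o.) or 2 min-48 h (i.v.), quantified by LC/MS/MS with ESI+. Parameters by non-compartmental analysis; F = (AUCpo×dose_iv)/(AUCiv×dose_po)×100%.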

[4] = Apparent permeability in human Caco-2 cells at 50 uM after 1 hr by UPLC analysis; format: ADME, cell-based
Summary of the method: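 Caco-2 monolayers on Transwells, cultured 21 days, TEER required >500 Ω×cm². Compound at 50 μM added apically, 1 h at 37 °C. Transported compound quantified by UPLC. Papp = (dQ/dt)/(C0×A).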

[5] = Toxicity in male Sprague-Dawley rat assessed as body weight loss at 50 to 450 mg/kg/day, po administered for 4 weeks measured at 1 week interval; format: organism-based; settings: in vivo, 672 h, dose 50-450 mg/kg/day
Summary of the method: (§1)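 SD rats, 6-7 weeks old (96 in total), split into vehicle, 50, 150 and 450 mg/kg/day groups of 12 females and 12 males each, given oral doses once daily for 4 weeks, then 2 weeks of recovery. Mortality, body weight, food intake, eyes, urine and neuropsychic signs were observed. Organ and bone marrow histopathology was done on 8 rats per sex per group after the last dose and on the remaining 4 per sex after 14 days of recovery.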

[6] = Half life in Sprague-Dawley rat hepatocytes at 2 uM by LC-MS/MS analysis; format: ADME, cell-based, Hepatocyte
Summary of the method: (§2)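 Hepatocytes (male CD-1 mouse, male SD rat, male beagle dog, male cynomolgus monkey, pooled human), final 1 μM compound and 1 million cells/mL, made by mixing 2 μM compound with 2 million cells/mL. Incubated at 37 °C in a CO2 incubator; sampled at 0, 15, 30, 60, 90 and 120 min. Quenched with methanol/ACN containing 0.1% formic acid. Parent remaining measured by LC-MS/MS.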

[7] = Toxicity in male Sprague-Dawley rat assessed as histopathological changes in bone marrow at 450 mg/kg/day, po administered for 4 weeks measured post last dose; format: organism-based; settings: in vivo, 672 h
[8] = Toxicity in male Sprague-Dawley rat assessed as change in reticulocyte level at 150 mg/kg/day, po administered for 4 weeks followed by 2 week recovery period (Rvb =2.48 +/- 0.34 %); format: organism-based; settings: in vivo, 672 h
Cytochrome P450 3A4 = Cytochrome P450 3A4 (Homo sapiens, UniProt P08684); assay: Inhibition of CYP3A4 in human liver microsomes after 20 mins by LC-MS/MS analysis; format: ADME
Summary of the method: (§3)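 Human liver microsomes (0.2 mg/mL) in phosphate buffer, 20 min incubation with compound at 0.1-50 μM alongside isoform-specific substrates and a positive control. Substrate remaining monitored by LC-MS/MS at each concentration; IC50 derived.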

[9] = Toxicity in female Sprague-Dawley rat assessed as change in mean platelet volume at 450 mg/kg/day, po administered for 4 weeks followed by 2 week recovery period (Rvb =7.1 +/- 0.5 fL); format: organism-based; settings: in vivo, 672 h
[10] = Toxicity in male Sprague-Dawley rat assessed as change in neutrophil level at 150 mg/kg/day, po administered for 4 weeks followed by 2 week recovery period (Rvb =15.9 +/- 3.4 %); format: organism-based; settings: in vivo, 672 h
[11] = Toxicity in female Sprague-Dawley rat assessed as body weight loss at 50 to 450 mg/kg/day, po administered for 4 weeks followed by 2 week recovery period measured at 1 week interval; format: organism-based; settings: in vivo, 672 h, dose 50-450 mg/kg/day
Summary of the method: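 SD rats, 6-7 weeks, 12 male and 12 female per group. Oral dosing once daily at 50, 150 or 450 mg/kg/day or vehicle for 4 weeks, then 2-week recovery. 8 per sex dissected after last dose, remaining 4 per sex after 14-day recovery. Body weight, urine, food intake and clinical signs monitored.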

[12] = Genotoxicity in CHO-WBL cells assessed as chromosome aberration at 20 to 150 ug/ml incubated for 3 hrs followed by compound washout and measured after 17 hrs in presence of S9 fraction by Giemsa staining based; format: toxicity, subcellular, Cricetulus griseus; settings: chinese hamster, s9, 3 h, dose 20-150 µg/ml
Summary of the method: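 CHO-WBL cells in McCoy's 5A with 10% FBS, seeded 20-24 h before treatment. Compound in DMSO, with or without serum-free S-9 mix. Treatment either 3 h, then HBSS wash and 17 h further culture, or 20 h; harvest at 20 h from treatment start. Colcemid 0.1 μg/mL for the final 2 h, hypotonic KCl, methanol:acetic acid fixation, Giemsa stain. 300 metaphases per concentration (150 per duplicate flask) scored.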

[13] = Toxicity in male Sprague-Dawley rat assessed as change in neutrophil level at 450 mg/kg/day, po administered for 4 weeks followed by 2 week recovery period (Rvb =15.9 +/- 3.4 %); format: organism-based; settings: in vivo, 672 h
Cytochrome P450 2C19 = Cytochrome P450 2C19 (Homo sapiens, UniProt P33261); assay: Inhibition of CYP2C19 in human liver microsomes after 20 mins by LC-MS/MS analysis; format: ADME; summary of the method: as §3
[14] = Toxicity in male Sprague-Dawley rat assessed as ophthalmic changes at 50 to 450 mg/kg/day, po administered for 4 weeks measured within 7 days of post last dose; format: organism-based; settings: in vivo, 672 h, dose 50-450 mg/kg/day
[15] = Half life in human hepatocytes at 2 uM by LC-MS/MS analysis; format: ADME, cell-based, Hepatocyte; summary of the method: as §2
[16] = Toxicity in female Sprague-Dawley rat assessed as change in lymphocyte level at 50 mg/kg/day, po administered for 4 weeks followed by 2 week recovery period (Rvb =76.9 +/- 4.6 %); format: organism-based; settings: in vivo, 672 h
[17] = Toxicity in male Sprague-Dawley rat assessed as change in red blood cell count at 150 mg/kg/day, po administered for 4 weeks followed by 2 week recovery period (Rvb =7.86 +/- 0.32 10^12/L); format: organism-based; settings: in vivo, 672 h
[18] = Toxicity in female Sprague-Dawley rat assessed as change in platelet count at 50 mg/kg/day, po administered for 4 weeks followed by 2 week recovery period (Rvb =1051 +/- 122 10^9/L); format: organism-based; settings: in vivo, 672 h
[19] = Half life in cynomolgus monkey hepatocytes at 2 uM by LC-MS/MS analysis; format: ADME, cell-based, Macaca fascicularis, Hepatocyte; summary of the method: as §2
[20] = Toxicity in female Sprague-Dawley rat assessed as changes in neuropsychic symptoms at 50 to 450 mg/kg/day, po administered for 4 weeks measured during last 24 hrs of treatment period; format: organism-based; settings: in vivo, 672 h, dose 50-450 mg/kg/day; summary of the method: as §1
[21] = Toxicity in female Sprague-Dawley rat assessed as change in platelet count at 450 mg/kg/day, po administered for 4 weeks followed by 2 week recovery period (Rvb =1051 +/- 122 10^9/L); format: organism-based; settings: in vivo, 672 h
[22] = Toxicity in male Sprague-Dawley rat assessed as change in reticulocyte level at 450 mg/kg/day, po administered for 4 weeks followed by 2 week recovery period (Rvb =2.48 +/- 0.34 %); format: organism-based; settings: in vivo, 672 h

Chain of Cytochrome P450 2C19 (P33261 whole entry): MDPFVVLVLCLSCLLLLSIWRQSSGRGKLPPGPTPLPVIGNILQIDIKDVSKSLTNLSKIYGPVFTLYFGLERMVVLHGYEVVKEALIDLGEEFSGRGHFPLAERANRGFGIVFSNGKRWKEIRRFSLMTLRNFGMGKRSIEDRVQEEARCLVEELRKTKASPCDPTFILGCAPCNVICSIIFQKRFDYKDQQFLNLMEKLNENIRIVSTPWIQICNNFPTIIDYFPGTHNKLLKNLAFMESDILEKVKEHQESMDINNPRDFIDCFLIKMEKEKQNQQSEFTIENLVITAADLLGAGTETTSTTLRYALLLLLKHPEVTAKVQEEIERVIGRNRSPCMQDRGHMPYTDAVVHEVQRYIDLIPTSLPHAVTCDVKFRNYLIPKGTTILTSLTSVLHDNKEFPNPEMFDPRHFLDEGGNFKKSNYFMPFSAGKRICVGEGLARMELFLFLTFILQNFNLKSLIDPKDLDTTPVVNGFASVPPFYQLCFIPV
Chain of Cytochrome P450 3A4 (P08684 whole entry, canonical isoform): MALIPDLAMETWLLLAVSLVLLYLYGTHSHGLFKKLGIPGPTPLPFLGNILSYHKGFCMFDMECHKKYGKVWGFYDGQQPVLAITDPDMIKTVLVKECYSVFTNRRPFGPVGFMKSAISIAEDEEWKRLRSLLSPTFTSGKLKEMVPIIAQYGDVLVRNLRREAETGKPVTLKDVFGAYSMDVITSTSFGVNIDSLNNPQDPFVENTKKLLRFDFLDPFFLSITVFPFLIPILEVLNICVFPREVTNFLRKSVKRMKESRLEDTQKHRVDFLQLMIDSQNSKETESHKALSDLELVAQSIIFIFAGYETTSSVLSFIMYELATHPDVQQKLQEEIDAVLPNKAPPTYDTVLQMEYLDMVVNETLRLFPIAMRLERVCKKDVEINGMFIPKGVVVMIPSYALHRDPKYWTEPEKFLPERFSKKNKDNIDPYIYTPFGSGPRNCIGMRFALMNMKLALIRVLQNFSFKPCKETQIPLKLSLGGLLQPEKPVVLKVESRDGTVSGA

Molecule `CC(=O)NC[C@@H]1OC(=O)N2c3cc(F)c(N4CCSCC4)cc3OC[C@@H]12` has an Activity [1] of 141 g/L, an Activity [2] of 58.5 fL and a bioavailability [3] of 55.9%. For the same molecule, the Papp at 1 h, 50 µM [4] was 67.6 ×10⁻⁶ cm/s, the Activity [5] was “Non-Toxic” and the half-life at 2 µM [6] was 100 min. The Activity [7] was “Non-Toxic”, the Activity [8] was 3.15% and the IC50 (Cytochrome P450 3A4) was greater than 50 µM. For the same molecule, the Activity [9] was 7.5 fL, the Activity [10] was 17% and the Activity [11] was “Non-Toxic”. For the same molecule, the Activity [12] was “Non-Toxic”, the Activity [13] was 13.7% and the IC50 (Cytochrome P450 2C19) was 48.2 µM. For the same molecule, the Activity [14] was “Non-Toxic”, the half-life at 2 µM [15] was greater than 500 min and the Activity [16] was 80.7%. For the same molecule, the Activity [17] was 7.62 10^12/L, the Activity [18] was 1094 10^9/L and the half-life at 2 µM [19] was 315 min. For the same molecule, the Activity [20] was “Non-Toxic”, the Activity [21] was 735 10^9/L and the Activity [22] was 2.99%.
